Data as given in ChEMBL document CHEMBL4229301, “Open-source discovery of chemical leads for next-generation chemoprotective antimalarials” (2018).

Experiment: Luciferase/luciferin-expressing antifolate-resistant parasites were used to infect a culture of HepG2 cells that were pre-incubated with compounds. Infected hepatocytes emit light due to the luciferase reaction. Assay results are presented as the percent inhibition of light emission compared to control. […]
Format: functional
Settings: Plasmodium berghei, sporozoite; for IC50: read-out: LUCIFERASE INFECTION ASSAY - IC50; for IC90: read-out: LUCIFERASE INFECTION ASSAY - IC90
Method in brief: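 HepG2-A16-CD81EGFP cells (3x10³/well) were seeded 20-26 h before infection, and compound was added 18 h before infection (0.5% DMSO final; library screened at 0.250-39 µM, average 10 µM). Each well received 1x10³ P. berghei GFP-Luc sporozoites from A. stephensi salivary glands, then plates were spun at 330xg for 3 min. After 48 h at 37°C, 5% CO₂, BrightGlo luminescence was read and normalized to 64 DMSO and 64 10 µM atovaquone wells.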

[1] = PBLUC_HILL_SLOPE 1.94, PBLUC_R_SQUARED 0.789
[2] = PBLUC_HILL_SLOPE 1.68, PBLUC_R_SQUARED 0.822
[3] = PBLUC_HILL_SLOPE 1.77, PBLUC_R_SQUARED 0.431

SMILES: N=c1c2ccccc2nnn1-c1cccc(C(F)(F)F)c1
- IC50 [1]: 796 nM
- IC90 [1]: 2470 nM

SMILES: c1ccc(CNc2nc(Nc3ccccc3)nc3ccccc23)cc1
- IC50 [2]: 476 nM
- IC90 [2]: 1760 nM

SMILES: Cc1cc(Nc2ccc(Cl)cc2)n2nc(C(F)(F)F)nc2n1
- IC50 [3]: 1540 nM
- IC90 [3]: 5320 nM
